Laboratory results as given in the M2OR odorant receptor database.

How the values were obtained:
Settings in all cases: stereoisomer not certain
UniProt Q8VGZ2 = target: T1, UniProt Q8VGZ2
T1 sequence (whole entry): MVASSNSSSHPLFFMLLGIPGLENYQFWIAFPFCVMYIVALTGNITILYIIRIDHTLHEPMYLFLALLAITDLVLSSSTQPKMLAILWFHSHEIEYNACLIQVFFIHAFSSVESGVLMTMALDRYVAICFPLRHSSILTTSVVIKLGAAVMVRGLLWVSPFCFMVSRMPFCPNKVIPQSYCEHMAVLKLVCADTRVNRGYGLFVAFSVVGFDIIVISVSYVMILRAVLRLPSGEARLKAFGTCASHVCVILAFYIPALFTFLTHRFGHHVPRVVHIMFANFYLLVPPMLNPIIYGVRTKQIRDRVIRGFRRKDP
Procedure, shortened: (§1)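 Assay methods differ from source to source, frequently being transient luciferase assays in mammalian cell lines. For each receptor–molecule pair, the label responsive (active) applies when the original authors judged the measured signal statistically different from baseline, and non-responsive (inactive) applies otherwise.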

UniProt Q8VGZ7 = target: T2, UniProt Q8VGZ7
T2 sequence (whole entry): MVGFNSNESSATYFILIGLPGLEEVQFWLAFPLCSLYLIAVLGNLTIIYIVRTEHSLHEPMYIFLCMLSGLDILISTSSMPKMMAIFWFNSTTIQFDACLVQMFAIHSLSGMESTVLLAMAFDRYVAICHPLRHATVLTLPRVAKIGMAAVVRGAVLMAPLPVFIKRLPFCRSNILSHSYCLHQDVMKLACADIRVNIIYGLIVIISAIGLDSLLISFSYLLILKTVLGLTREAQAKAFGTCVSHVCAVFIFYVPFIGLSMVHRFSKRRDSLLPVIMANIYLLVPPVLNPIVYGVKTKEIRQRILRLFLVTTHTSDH
Procedure, shortened: as §1

UniProt Q8VH16 = target: T3, UniProt Q8VH16
T3 sequence (whole entry): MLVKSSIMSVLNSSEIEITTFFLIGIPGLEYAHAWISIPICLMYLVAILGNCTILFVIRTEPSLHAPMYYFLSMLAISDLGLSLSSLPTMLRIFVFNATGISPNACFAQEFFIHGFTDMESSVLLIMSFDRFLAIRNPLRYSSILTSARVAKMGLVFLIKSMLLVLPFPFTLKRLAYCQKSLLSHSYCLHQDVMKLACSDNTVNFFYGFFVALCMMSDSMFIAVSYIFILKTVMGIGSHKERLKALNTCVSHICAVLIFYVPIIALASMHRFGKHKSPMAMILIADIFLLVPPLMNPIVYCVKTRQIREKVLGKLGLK
Procedure, shortened: as §1

UniProt Q8VH20 = target: T4, UniProt Q8VH20
T4 sequence (whole entry): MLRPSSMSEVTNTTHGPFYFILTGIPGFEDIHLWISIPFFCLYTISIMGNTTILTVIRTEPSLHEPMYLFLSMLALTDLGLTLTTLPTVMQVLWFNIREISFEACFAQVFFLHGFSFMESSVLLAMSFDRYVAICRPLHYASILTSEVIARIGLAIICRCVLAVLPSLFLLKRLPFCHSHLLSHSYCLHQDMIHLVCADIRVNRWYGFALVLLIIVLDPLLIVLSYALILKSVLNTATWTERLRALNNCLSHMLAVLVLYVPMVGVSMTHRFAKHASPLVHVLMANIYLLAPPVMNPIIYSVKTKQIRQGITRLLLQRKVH
Procedure, shortened: as §1

UniProt Q8VH21 = target: T5, UniProt Q8VH21
T5 sequence (whole entry): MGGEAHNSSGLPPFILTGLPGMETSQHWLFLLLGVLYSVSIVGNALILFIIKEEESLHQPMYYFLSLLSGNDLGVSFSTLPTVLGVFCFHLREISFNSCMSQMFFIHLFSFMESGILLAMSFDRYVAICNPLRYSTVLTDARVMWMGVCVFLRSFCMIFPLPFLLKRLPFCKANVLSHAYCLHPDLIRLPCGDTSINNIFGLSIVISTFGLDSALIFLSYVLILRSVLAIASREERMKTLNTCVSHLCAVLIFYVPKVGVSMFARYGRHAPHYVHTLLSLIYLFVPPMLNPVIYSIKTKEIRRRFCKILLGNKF
Procedure, shortened: as §1

UniProt Q8VH18 = target: T6, UniProt Q8VH18
T6 sequence (whole entry): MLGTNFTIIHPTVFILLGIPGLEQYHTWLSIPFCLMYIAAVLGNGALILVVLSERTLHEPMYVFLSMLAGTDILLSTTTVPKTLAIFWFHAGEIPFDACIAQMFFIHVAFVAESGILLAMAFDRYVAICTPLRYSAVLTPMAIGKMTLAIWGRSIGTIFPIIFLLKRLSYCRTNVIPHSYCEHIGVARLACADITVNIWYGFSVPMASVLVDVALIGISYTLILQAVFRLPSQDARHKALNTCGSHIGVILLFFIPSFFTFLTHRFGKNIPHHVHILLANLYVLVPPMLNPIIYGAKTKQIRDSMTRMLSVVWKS
Procedure, shortened: as §1

Measured: odorant receptor agonist call

C=CC(C)=CCC=C(C)CCC=C(C)C
not listed: UniProt Q8VH18
inactive: all other assays above

CCSCC
not listed: UniProt Q8VH18
inactive: all other assays above

CC(C)CS
not listed: UniProt Q8VH18
inactive: all other assays above

CC(=O)OCCc1ccccc1
not listed: UniProt Q8VH18
inactive: all other assays above

CC1CCC(C(C)C)C(=O)C1 (stereo unspecified)
not listed: UniProt Q8VH18
inactive: all other assays above

CCc1occc(=O)c1O
not listed: UniProt Q8VH18
inactive: all other assays above

CCCCCCCCCCOC(C)=O
not listed: UniProt Q8VH18
inactive: all other assays above

O=C(OCc1ccccc1)c1ccccc1O
not listed: UniProt Q8VH18
inactive: all other assays above

CCCCCC(C)O (stereo unspecified)
not listed: UniProt Q8VH18
inactive: all other assays above

Cc1ccc(OC(=O)C(C)C)cc1
not listed: UniProt Q8VH18
inactive: all other assays above

C=C(C)C1CCC2(C)OC2C1 (stereo unspecified)
not listed: UniProt Q8VH18
inactive: all other assays above

CCC(C)O (stereo unspecified)
not listed: UniProt Q8VH18
inactive: all other assays above

CSSCc1ccco1
not listed: UniProt Q8VH18
inactive: all other assays above

C=CC(=C)CCC=C(C)CCC=C(C)C
not listed: UniProt Q8VH18
inactive: all other assays above

CCCCCCC=CC=O
not listed: UniProt Q8VH18
inactive: all other assays above

CCCCCC(=Cc1ccccc1)C(OC)OC
not listed: UniProt Q8VH18
inactive: all other assays above

CCC(C)c1nccnc1OC (stereo unspecified)
not listed: UniProt Q8VH18
inactive: all other assays above

CCCCCCCCCCCO
not listed: UniProt Q8VH18
inactive: all other assays above

OCCCCCCCCCO
not listed: UniProt Q8VH18
inactive: all other assays above

COc1nccnc1C(C)C
not listed: UniProt Q8VH18
inactive: all other assays above

CC(=O)C=CC1=C(C)CCCC1(C)C
not listed: UniProt Q8VH18
inactive: all other assays above

CCCCCOC(=O)CC
not listed: UniProt Q8VH18
inactive: all other assays above

Cc1ccccc1OC(=O)C(C)C
not listed: UniProt Q8VH18
inactive: all other assays above

CCCCCCCCCC=CC=O
not listed: UniProt Q8VH18
inactive: all other assays above

CC1(C)CC(=O)CC(=O)C1
not listed: UniProt Q8VH18
inactive: all other assays above

CCOC(=O)CC(C)C
not listed: UniProt Q8VH18
inactive: all other assays above

Cc1ccc2c(c1)OCC(=O)CO2
not listed: UniProt Q8VH18
inactive: all other assays above

CC=CC(=O)C1=C(C)CCCC1(C)C
not listed: UniProt Q8VH18
inactive: all other assays above

Cc1c(C)c(C)c(C=O)c(C)c1C
not listed: UniProt Q8VH18
inactive: all other assays above

CCSSCC
not listed: UniProt Q8VH18
inactive: all other assays above

CCCCCCC(C)O (stereo unspecified)
not listed: UniProt Q8VH18
inactive: all other assays above

CCCCCCC(C=O)=Cc1ccccc1
not listed: UniProt Q8VH18
inactive: all other assays above

CCCCOC(=O)CCC
inactive: UniProt Q8VH18
